How the values were obtained:
Assay type in all cases: toxicity, cell-based
[1] = tested on: U2OS; assay: Incucyte cell viability with U2OS; settings: human, 10 µM, compound concentration 10 uM; note: filed as whole numbers so only -1 and 0 and 1 occur
[2] = tested on: HEK-293T; assay: Incucyte cell viability with HEK293T; settings: human, 10 µM, compound concentration 10 uM; note: filed as whole numbers so only -1 and 0 and 1 occur
[3] = tested on: Fibroblast; assay: Incucyte cell viability with human fibroblast; settings: 10 µM, compound concentration 10 uM; note: filed as whole numbers so only -1 and 0 and 1 occur
[4] = tested on: U2OS; assay: Multiplex assay against U2OS; settings: human
Summary of the method: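 With compound added, live cells were imaged on a CQ1 microscope at 37°C and 5% CO2; staining with Hoechst33342, BioTracker Green Microtubule Cytoskeleton Dye, MitoTracker Red and Annexin V Alexa Fluor 680 had been done at seeding. The CellPathfinder machine-learning gating scheme split cells into Hoechst high-intensity objects or normal cells, normal cells into healthy, pyknosed or fragmented nuclei, and pyknosed cells into mitotic or apoptotic. The tubulin, mitochondrial-mass and membrane-permeability phenotypes are per cents of healthy-nucleus cells.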

[5] = 6 h, replicate number 1, timepoint 6 hours
[6] = 12 h, replicate number 1, timepoint 12 hours
[7] = 18 h, replicate number 1, timepoint 18 hours
[8] = 24 h, replicate number 1, timepoint 24 hours
[9] = 12 h, 1 µM, compound concentration 1 uM, replicate 1
[10] = 12 h, 1 µM, compound concentration 1 uM, replicate 2
[11] = 12 h, 10 µM, compound concentration 10 uM, replicate 1
[12] = 12 h, 10 µM, compound concentration 10 uM, replicate 2
[13] = 24 h, 1 µM, compound concentration 1 uM, replicate 1
[14] = 24 h, 1 µM, compound concentration 1 uM, replicate 2
[15] = 24 h, 10 µM, compound concentration 10 uM, replicate 1
[16] = 24 h, 10 µM, compound concentration 10 uM, replicate 2

Cl.Cn1c2c(c3ccc(Cl)c(Cl)c31)C(C#N)C1(CCNCC1)NC2=O (stereo not given)
Growth Rate ([1]; 0 h, replicate number 1, timepoint 0 hours): 0
Growth Rate [1, 5]: 0
Growth Rate [1, 6]: 0
Growth Rate [1, 7]: 0
Growth Rate [1, 8]: 0
Growth Rate [2, 5]: 0
Growth Rate [2, 6]: 0
Growth Rate [2, 7]: 0
Growth Rate [2, 8]: 0
Growth Rate [3, 5]: 0
Growth Rate [3, 6]: 0
Growth Rate [3, 7]: 0
Growth Rate [3, 8]: 0
Population Apoptotic (%) [4, 9]: 30%
Population Fragmented Nuclei (%) [4, 9]: 2%
Population Healthy Nuclei (%) [4, 9]: 90%
Population Hoechst High Intensity Objects (%) [4, 9]: 1%
Population Mitochondria Different-Phenotype (%) [4, 9]: 14%
Population Mitotic Cells (%) [4, 9]: 69%
Population Normal (%) [4, 9]: 98%
Population Pyknosed Nuclei (%) [4, 9]: 7%
Population Tubulin-Different-Phenotype (%) [4, 9]: 19%
Total Cell Count [4, 9]: 137
Population Apoptotic (%) [4, 10]: 0%
Population Fragmented Nuclei (%) [4, 10]: 4%
Population Healthy Nuclei (%) [4, 10]: 94%
Population Hoechst High Intensity Objects (%) [4, 10]: 13%
Population Membrane Permeable-Phenotype (%) [4, 10]: 9%
Population Mitochondria Different-Phenotype (%) [4, 10]: 36%
Population Mitotic Cells (%) [4, 10]: 100%
Population Normal (%) [4, 10]: 86%
Population Pyknosed Nuclei (%) [4, 10]: 0%
Population Tubulin-Different-Phenotype (%) [4, 10]: 38%
Total Cell Count [4, 10]: 159
Population Apoptotic (%) [4, 11]: 56%
Population Fragmented Nuclei (%) [4, 11]: 20%
Population Healthy Nuclei (%) [4, 11]: 20%
Population Hoechst High Intensity Objects (%) [4, 11]: 3%
Population Membrane Permeable-Phenotype (%) [4, 11]: 53%
Population Mitochondria Different-Phenotype (%) [4, 11]: 80%
Population Mitotic Cells (%) [4, 11]: 43%
Population Normal (%) [4, 11]: 96%
Population Pyknosed Nuclei (%) [4, 11]: 58%
Population Tubulin-Different-Phenotype (%) [4, 11]: 96%
Total Cell Count [4, 11]: 183
Population Apoptotic (%) [4, 12]: 61%
Population Fragmented Nuclei (%) [4, 12]: 22%
Population Healthy Nuclei (%) [4, 12]: 27%
Population Hoechst High Intensity Objects (%) [4, 12]: 24%
Population Membrane Permeable-Phenotype (%) [4, 12]: 36%
Population Mitochondria Different-Phenotype (%) [4, 12]: 90%
Population Mitotic Cells (%) [4, 12]: 38%
Population Normal (%) [4, 12]: 75%
Population Pyknosed Nuclei (%) [4, 12]: 49%
Population Tubulin-Different-Phenotype (%) [4, 12]: 95%
Total Cell Count [4, 12]: 123
Population Apoptotic (%) [4, 13]: 40%
Population Fragmented Nuclei (%) [4, 13]: 4%
Population Healthy Nuclei (%) [4, 13]: 88%
Population Hoechst High Intensity Objects (%) [4, 13]: 1%
Population Membrane Permeable-Phenotype (%) [4, 13]: 5%
Population Mitochondria Different-Phenotype (%) [4, 13]: 13%
Population Mitotic Cells (%) [4, 13]: 60%
Population Normal (%) [4, 13]: 98%
Population Pyknosed Nuclei (%) [4, 13]: 6%
Population Tubulin-Different-Phenotype (%) [4, 13]: 26%
Total Cell Count [4, 13]: 129
Population Apoptotic (%) [4, 14]: 75%
Population Fragmented Nuclei (%) [4, 14]: 3%
Population Healthy Nuclei (%) [4, 14]: 93%
Population Hoechst High Intensity Objects (%) [4, 14]: 10%
Population Membrane Permeable-Phenotype (%) [4, 14]: 8%
Population Mitochondria Different-Phenotype (%) [4, 14]: 29%
Population Mitotic Cells (%) [4, 14]: 25%
Population Normal (%) [4, 14]: 89%
Population Pyknosed Nuclei (%) [4, 14]: 2%
Population Tubulin-Different-Phenotype (%) [4, 14]: 31%
Total Cell Count [4, 14]: 157
Population Apoptotic (%) [4, 15]: 85%
Population Fragmented Nuclei (%) [4, 15]: 37%
Population Healthy Nuclei (%) [4, 15]: 10%
Population Hoechst High Intensity Objects (%) [4, 15]: 16%
Population Membrane Permeable-Phenotype (%) [4, 15]: 92%
Population Mitochondria Different-Phenotype (%) [4, 15]: 100%
Population Mitotic Cells (%) [4, 15]: 14%
Population Normal (%) [4, 15]: 83%
Population Pyknosed Nuclei (%) [4, 15]: 52%
Population Tubulin-Different-Phenotype (%) [4, 15]: 92%
Total Cell Count [4, 15]: 231
Population Apoptotic (%) [4, 16]: 76%
Population Fragmented Nuclei (%) [4, 16]: 33%
Population Healthy Nuclei (%) [4, 16]: 17%
Population Hoechst High Intensity Objects (%) [4, 16]: 30%
Population Membrane Permeable-Phenotype (%) [4, 16]: 75%
Population Mitochondria Different-Phenotype (%) [4, 16]: 91%
Population Mitotic Cells (%) [4, 16]: 23%
Population Normal (%) [4, 16]: 69%
Population Pyknosed Nuclei (%) [4, 16]: 49%
Population Tubulin-Different-Phenotype (%) [4, 16]: 91%
Total Cell Count [4, 16]: 164
